In ChEMBL document CHEMBL2021852 (ACS Med Chem Lett, 2011):
The source made the active and inactive calls. No cut-off for these calls is given here.

Legend:
[1] = Half life in rat at 1.6 mg/kg, iv; type: ADME, organism-based; parameters: dose 1.6 mg/kg, route intravenous; conditions: in vivo
Outline: (§1)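 Compounds were dosed as fumarate salts in separate intravenous and oral arms. Oral AUC(0–t), IV half-life, IV clearance, Vss and oral bioavailability (F) were derived from the plasma levels.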

[2] = Volume of distribution at steady state in rat at 1.6 mg/kg, iv and 8.2 mg/kg, po; type: ADME, organism-based; conditions: in vivo, read-out: Vdss; outline: as §1
[3] = AUC (0 to t) in rat at 8.2 mg/kg, po; type: ADME, organism-based; parameters: dose 8.2 mg/kg, route oral; conditions: plasma; outline: as §1
[4] = Oral bioavailability in rat at 8.2 mg/kg; type: ADME, organism-based; conditions: in vivo; outline: as §1
[5] = Clearance in rat at 1.6 mg/kg, iv; type: ADME, organism-based; parameters: dose 1.6 mg/kg, route intravenous; conditions: in vivo; outline: as §1
[6] = molecular target: T1, Renin (Homo sapiens, UniProt P00797); experiment: Inhibition of renin in human plasma assessed as formation of angiotensin1 product after 90 mins by competitive radioimmunoassay
T1 sequence (P00797 whole entry): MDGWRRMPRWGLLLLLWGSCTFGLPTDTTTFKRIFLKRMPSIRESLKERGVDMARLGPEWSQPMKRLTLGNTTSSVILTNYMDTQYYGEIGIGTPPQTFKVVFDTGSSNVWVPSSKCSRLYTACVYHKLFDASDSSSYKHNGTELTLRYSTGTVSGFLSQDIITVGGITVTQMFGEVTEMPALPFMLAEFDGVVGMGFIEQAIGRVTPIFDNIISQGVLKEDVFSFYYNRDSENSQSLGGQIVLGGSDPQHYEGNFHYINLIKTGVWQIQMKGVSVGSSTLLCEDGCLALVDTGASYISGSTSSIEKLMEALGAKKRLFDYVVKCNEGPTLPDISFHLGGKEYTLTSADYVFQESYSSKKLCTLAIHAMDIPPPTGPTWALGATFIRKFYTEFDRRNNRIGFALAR
Outline: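 IC50 for renin inhibition determined in the presence of human plasma; each value is the average of at least two replicates.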

[7] = system: Salmonella typhimurium; experiment: Mutagenicity against Salmonella typhimurium in the absence of S9-mix; type: toxicity, organism-based; conditions: salmonella enterica subsp. enterica serovar typhimurium
[8] = system: L5178Y; experiment: Genotoxicity against TK-negative mouse L5178Y cells; type: toxicity, cell-based
[9] = system: L5178Y; experiment: Genotoxicity against TK-positive mouse L5178Y cells; type: toxicity, cell-based
[10] = system: Salmonella typhimurium; experiment: Mutagenicity against Salmonella typhimurium in the presence of S9-mix; type: toxicity, organism-based; conditions: salmonella enterica subsp. enterica serovar typhimurium
[11] = molecular target: T1, Renin; experiment: Inhibition of human recombinant renin using DABCYL-gamma-Abu-Ile-His-Pro-Phe-His-Leu-Val-Ile-His-Thr-EDANS as substrate for 60 mins by fluorimetry
Outline: (§2)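 Purified recombinant human renin measured in buffer; each value is the average of at least two replicates.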

[12] = Fraction unbound in cynomolgus monkey plasma; type: ADME, cell-free, Macaca fascicularis
[13] = molecular target: T1, Renin; experiment: Inhibition of human recombinant renin using H-Asp-Arg-Val-Tyr-Ile-His-Pro-Phe-His-Leu-Val-Ile-His-Asn-OH as substrate assessed as formation of angiotensin1 product after 2 hrs by competive radioimmunoassay; outline: as §2
[14] = Fraction unbound in dog plasma; type: ADME, cell-free, Canis lupus familiaris
[15] = molecular target: Cytochrome P450 3A4 (Homo sapiens, UniProt P08684); experiment: Inhibition of CYP3A4 using testosterone as substrate in human liver microsome for 20 mins by HPLC analysis; type: ADME, microsomes
Sequence of Cytochrome P450 3A4 (P08684 whole entry): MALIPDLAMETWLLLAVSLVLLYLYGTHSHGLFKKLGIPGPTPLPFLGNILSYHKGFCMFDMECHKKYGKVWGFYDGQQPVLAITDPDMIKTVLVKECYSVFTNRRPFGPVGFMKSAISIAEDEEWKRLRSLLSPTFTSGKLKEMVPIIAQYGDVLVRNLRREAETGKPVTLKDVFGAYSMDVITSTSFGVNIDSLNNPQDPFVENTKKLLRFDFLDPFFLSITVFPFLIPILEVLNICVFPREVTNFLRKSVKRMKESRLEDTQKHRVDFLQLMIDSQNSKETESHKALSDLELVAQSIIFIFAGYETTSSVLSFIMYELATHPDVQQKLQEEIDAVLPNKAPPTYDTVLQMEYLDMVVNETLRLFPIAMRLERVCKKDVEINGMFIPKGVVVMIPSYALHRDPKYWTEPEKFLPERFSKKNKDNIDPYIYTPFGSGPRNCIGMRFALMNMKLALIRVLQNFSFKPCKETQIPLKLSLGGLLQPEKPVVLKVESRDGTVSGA
Outline: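 CYP3A4 inhibition measured in human liver microsomes; IC50 is the average of at least two replicates.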

[16] = Volume of distribution at steady state in cynomolgus monkey at 1 mg/kg, iv and 2 mg/kg, po; type: ADME, organism-based, Macaca fascicularis; conditions: in vivo, read-out: Vdss; outline: as §1
[17] = Volume of distribution at steady state in rat at […], iv and 8.2 mg/kg, po; type: ADME, organism-based; conditions: in vivo, read-out: Vdss
[18] = Oral bioavailability in cynomolgus monkey at 2 mg/kg; type: ADME, organism-based, Macaca fascicularis; conditions: in vivo; outline: as §1
[19] = Clearance in rat at […], iv; type: ADME, organism-based; parameters: dose 1.5 mg/kg, route intravenous; conditions: in vivo
[20] = AUC (0 to t) in cynomolgus monkey at 2 mg/kg, po; type: ADME, organism-based, Macaca fascicularis; parameters: dose 2 mg/kg, route oral; conditions: plasma; outline: as §1
[21] = Clearance in cynomolgus monkey at 1 mg/kg, iv; type: ADME, organism-based, Macaca fascicularis; parameters: dose 1 mg/kg, route intravenous; conditions: in vivo; outline: as §1
[22] = Half life in cynomolgus monkey at 1 mg/kg, iv; type: ADME, organism-based, Macaca fascicularis; parameters: dose 1 mg/kg, route intravenous; conditions: in vivo; outline: as §1
[23] = Half life in rat at […], iv; type: ADME, organism-based; parameters: dose 1.5 mg/kg, route intravenous; conditions: in vivo
[24] = Half life in dog at 0.5 mg/kg, iv; type: ADME, organism-based, Canis lupus familiaris; parameters: dose 0.5 mg/kg, route intravenous; conditions: in vivo; outline: as §1
[25] = Half life in rat at 2 mg/kg, iv; type: ADME, organism-based; parameters: dose 2 mg/kg, route intravenous; conditions: in vivo; outline: as §1
[26] = Volume of distribution at steady state in dog at 0.5 mg/kg, iv and 1 mg/kg, po; type: ADME, organism-based, Canis lupus familiaris; conditions: in vivo, read-out: Vdss; outline: as §1
[27] = AUC (0 to t) in dog at 1 mg/kg, po; type: ADME, organism-based, Canis lupus familiaris; parameters: dose 1 mg/kg, route oral; conditions: plasma; outline: as §1
[28] = Clearance in rat at 2 mg/kg, iv; type: ADME, organism-based; parameters: dose 2 mg/kg, route intravenous; conditions: in vivo; outline: as §1
[29] = Clearance in dog at 0.5 mg/kg, iv; type: ADME, organism-based, Canis lupus familiaris; parameters: dose 0.5 mg/kg, route intravenous; conditions: in vivo; outline: as §1
[30] = Volume of distribution at steady state in rat at 2 mg/kg, iv and 10 mg/kg, po; type: ADME, organism-based; conditions: in vivo, read-out: Vdss; outline: as §1
[31] = Oral bioavailability in dog at 1 mg/kg; type: ADME, organism-based, Canis lupus familiaris; conditions: in vivo; outline: as §1
[32] = molecular target: Cathepsin D (Homo sapiens) (UniProt P07339); experiment: Inhibition of human cathepsin D using Mca-GKPILFFRLK(Dnp)-D-Arg-NH2 as substrate at 10 uM incubated for 10 mins prior to substrate addition measured for 1 hr by FRET analysis
Sequence of Cathepsin D (Homo sapiens) (P07339 65-162 limits assumed): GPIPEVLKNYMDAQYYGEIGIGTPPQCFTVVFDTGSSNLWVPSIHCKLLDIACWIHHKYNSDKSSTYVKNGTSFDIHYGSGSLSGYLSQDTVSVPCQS
Sequence of Cathepsin D (Homo sapiens) (P07339 169-412 limits assumed): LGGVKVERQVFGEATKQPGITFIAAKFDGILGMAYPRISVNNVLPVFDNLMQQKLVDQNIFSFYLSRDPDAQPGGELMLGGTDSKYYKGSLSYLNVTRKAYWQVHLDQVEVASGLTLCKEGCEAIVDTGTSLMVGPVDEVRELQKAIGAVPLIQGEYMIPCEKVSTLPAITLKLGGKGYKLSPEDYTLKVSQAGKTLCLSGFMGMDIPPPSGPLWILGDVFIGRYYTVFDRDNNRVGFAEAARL

[33] = molecular target: Beta-secretase 1 (Homo sapiens) (UniProt P56817); experiment: Inhibition of BACE using SEVNLDAEFK(Dnp)NH2 as substrate at 10 uM incubated for 10 mins prior to substrate addition measured for 1 hr by FRET analysis
Sequence of Beta-secretase 1 (Homo sapiens) (P56817 whole entry): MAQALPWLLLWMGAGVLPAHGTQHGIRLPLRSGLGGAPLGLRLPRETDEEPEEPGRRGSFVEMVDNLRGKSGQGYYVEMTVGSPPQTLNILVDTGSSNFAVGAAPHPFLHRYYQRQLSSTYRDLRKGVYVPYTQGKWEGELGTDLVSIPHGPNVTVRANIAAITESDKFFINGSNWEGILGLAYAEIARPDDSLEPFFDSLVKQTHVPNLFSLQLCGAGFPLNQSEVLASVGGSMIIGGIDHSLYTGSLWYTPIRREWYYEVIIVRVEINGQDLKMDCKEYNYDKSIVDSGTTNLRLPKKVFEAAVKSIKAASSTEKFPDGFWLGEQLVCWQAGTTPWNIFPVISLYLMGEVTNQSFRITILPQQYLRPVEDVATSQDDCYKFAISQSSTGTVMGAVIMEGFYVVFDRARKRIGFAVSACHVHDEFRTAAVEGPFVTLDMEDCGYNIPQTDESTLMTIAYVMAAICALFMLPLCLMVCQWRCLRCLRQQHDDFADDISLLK

[34] = system: Rattus norvegicus; experiment: Antihypertensive activity in double transgenic rat expressing human renin assessed as reduction in mean arterial blood pressure at 10 mg/kg, po after 24 hrs; type: functional, organism-based; parameters: dose 10 mg/kg; conditions: Artery
Outline: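 Double transgenic rats expressing human renin and angiotensinogen, with severe hypertension dependent on human renin, received 10 mg/kg orally. Mean arterial pressure was followed over time, including at t = 24 h.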

[35] = molecular target: T2, Cathepsin E (Homo sapiens) (UniProt P14091); experiment: Inhibition of human recombinant cathepsin E using Mca-GKPILFFRLK(Dnp)-D-Arg-NH2 as substrate at 10 uM incubated for 10 mins prior to substrate addition measured for 1 hr by FRET analysis
T2 sequence (whole entry): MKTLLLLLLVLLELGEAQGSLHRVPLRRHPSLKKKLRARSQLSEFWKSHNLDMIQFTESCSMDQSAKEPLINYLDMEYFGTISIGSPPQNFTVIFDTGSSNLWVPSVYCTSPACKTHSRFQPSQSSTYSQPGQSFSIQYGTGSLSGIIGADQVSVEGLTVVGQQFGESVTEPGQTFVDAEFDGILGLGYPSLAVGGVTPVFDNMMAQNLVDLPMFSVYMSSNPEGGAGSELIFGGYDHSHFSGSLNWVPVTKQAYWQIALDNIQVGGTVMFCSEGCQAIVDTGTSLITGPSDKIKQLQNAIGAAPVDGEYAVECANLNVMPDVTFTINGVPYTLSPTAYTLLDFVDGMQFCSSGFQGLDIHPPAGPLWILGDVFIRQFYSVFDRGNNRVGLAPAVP

Structure (SMILES): CNC[C@H](CC1CCCCC1)NC(=O)N1CCC[C@@H]([C@@](O)(CCCCOC)c2cccc(Cl)c2F)C1.O=C(O)/C=C/C(=O)O
- half-life [1]: 15.9 h
- Vd [2]: 16 L/kg
- AUC(0-t) [3]: 226 ng·h/mL
- bioavailability [4]: 5.5%
- clearance [5]: 30 mL/min/kg

Structure (SMILES): CN[C@H](CNC(=O)N1CCC[C@@H]([C@@H](OCCNC(=O)OC)c2cccc(Cl)c2)C1)C[C@H]1CCCOC1 [VTP-27999]
- IC50 [6]: 1.1 nM
- Activity [7]: Non-toxic
- Activity [8]: Non-toxic
- Activity [9]: Non-toxic
- Activity [10]: Non-toxic
- IC50 [11]: 0.47 nM
- fraction unbound [12]: 0.29
- IC50 [13]: 0.3 nM
- fraction unbound [14]: 0.22

Structure (SMILES): CNC[C@H](CC1CCOCC1)NC(=O)N1CCC[C@@H]([C@@H](OCCNC(=O)OC)c2cccc(Cl)c2)C1
- IC50 [6]: 13.1 nM
- IC50 [11]: 6.2 nM
- IC50 [15]: > 30000 nM
- IC50 [13]: 1.7 nM

Structure (SMILES): CNC[C@H](C[C@H]1CCCOC1)NC(=O)N1CCC[C@@H]([C@@H](OCCNC(=O)OC)c2cccc(Cl)c2)C1.O=C(O)/C=C/C(=O)O
- Vd [16]: 5 L/kg
- Vd [17]: 39 L/kg
- bioavailability [18]: 5.3%
- clearance [19]: 48 mL/min/kg
- AUC(0-t) [20]: 172 ng·h/mL
- clearance [21]: 9.5 mL/min/kg
- half-life [22]: 14 h
- AUC(0-t) [3]: 167 ng·h/mL
- bioavailability [4]: 7.5%
- half-life [23]: 18.3 h

Structure (SMILES): CNC[C@H](C[C@H]1CCCOC1)NC(=O)N1CCC[C@@H]([C@@H](OCCNC(=O)OC)c2cccc(Cl)c2)C1
- IC50 [6]: 0.48 nM
- IC50 [11]: 0.56 nM
- IC50 [15]: 28000 nM
- IC50 [13]: 0.42 nM

Structure (SMILES): CN[C@H](CNC(=O)N1CCC[C@@H]([C@@H](OCCNC(=O)OC)c2cccc(Cl)c2)C1)C[C@H]1CCCOC1.O=C(O)/C=C/C(=O)O
- half-life [24]: 9.9 h
- Vd [16]: 4.7 L/kg
- bioavailability [18]: 18%
- half-life [25]: 7.3 h
- Vd [26]: 4 L/kg
- AUC(0-t) [20]: 404 ng·h/mL
- AUC(0-t) [27]: 484 ng·h/mL
- clearance [21]: 29.6 mL/min/kg
- half-life [22]: 12.3 h
- clearance [28]: 128 mL/min/kg
- clearance [29]: 12.9 mL/min/kg
- Vd [30]: 38 L/kg
- bioavailability [31]: 41%

Structure (SMILES): CN[C@H](CNC(=O)N1CCC[C@@H]([C@@H](OCCNC(=O)OC)c2cccc(Cl)c2)C1)C[C@H]1CCCOC1
- inhibition [32]: < 10%
- inhibition [33]: < 10%
- Activity [34]: Active
- inhibition [35]: < 10%

Structure (SMILES): CNC[C@H](C[C@@H]1CCCOC1)NC(=O)N1CCC[C@@H]([C@@H](OCCNC(=O)OC)c2cccc(Cl)c2)C1
- IC50 [6]: 4.5 nM
- IC50 [11]: 5.5 nM
- IC50 [13]: 2.7 nM
